Results from ChEMBL document CHEMBL1687755, “PER-6, an extended-spectrum beta-lactamase from Aeromonas allosaccharophila” (Antimicrob Agents Chemother, 2010).
In brackets after ≈: the same amount, converted by molar mass.

Tests used:
[1] = system: Aeromonas allosaccharophila; assay: Antimicrobial activity against Aeromonas allosaccharophila AL-1 expressing beta-lactamase PER6 by agar dilution method; assay type: functional
Summary of the method: (§1)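 The test organism was environmental isolate AL-1, recovered from Seine River water on MacConkey agar containing ceftazidime (2 μg/ml). It was identified by API 32GN and 16S rRNA gene sequencing. MICs were determined by agar dilution on Mueller-Hinton agar and interpreted by CLSI guidelines.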

Escherichia coli [2] = assay: Antimicrobial activity against Escherichia coli DH10B by agar dilution method; assay type: functional; settings: K-12 DH10B
Summary of the method: (§2)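 MICs measured by agar dilution on Mueller-Hinton agar plates, the method used for imipenem and imipenem combined with clavulanate; other MICs were obtained by Etest. Results were interpreted according to CLSI guidelines. Test strains were E. coli DH10B recombinants carrying cloned PER-1, PER-2 or PER-6 β-lactamase genes.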

Escherichia coli [3] = assay: Antimicrobial activity against Escherichia coli DH10B harboring recombinant Aeromonas allosaccharophila AL-1 beta-lactamase PER1 by agar dilution method; assay type: functional; settings: K-12 DH10B
Escherichia coli [4] = assay: Antimicrobial activity against Escherichia coli DH10B harboring recombinant Aeromonas allosaccharophila AL-1 beta-lactamase PER2 by agar dilution method; assay type: functional; settings: K-12 DH10B
Escherichia coli [5] = assay: Antimicrobial activity against Escherichia coli DH10B harboring recombinant Aeromonas allosaccharophila AL-1 beta-lactamase PER6 by agar dilution method; assay type: functional; settings: K-12 DH10B
[6] = system: Aeromonas allosaccharophila; assay: Ratio of Kcat to Km for Aeromonas allosaccharophila AL-1 beta-lactamase PER2
Escherichia coli [7] = assay: Antimicrobial activity against Escherichia coli DH10B by agar dilution method in presence of 4 ug/ml of clavulanic acid; assay type: functional; settings: K-12 DH10B; summary of the method: as §2
Escherichia coli [8] = assay: Antimicrobial activity against Escherichia coli DH10B harboring recombinant Aeromonas allosaccharophila AL-1 beta-lactamase PER2 by agar dilution method in presence of 4 ug/ml of clavulanic acid; assay type: functional; settings: K-12 DH10B
Escherichia coli [9] = assay: Antimicrobial activity against Escherichia coli DH10B harboring recombinant Aeromonas allosaccharophila AL-1 beta-lactamase PER6 by agar dilution method in presence of 4 ug/ml of clavulanic acid; assay type: functional; settings: K-12 DH10B
Escherichia coli [10] = assay: Antimicrobial activity against Escherichia coli DH10B harboring recombinant Aeromonas allosaccharophila AL-1 beta-lactamase PER1 by agar dilution method in presence of 4 ug/ml of clavulanic acid; assay type: functional; settings: K-12 DH10B
[11] = system: Aeromonas allosaccharophila; assay: Antimicrobial activity against Aeromonas allosaccharophila AL-1 expressing beta-lactamase PER6 by agar dilution method in presence of 4 ug/ml of clavulanic acid; assay type: functional; summary of the method: as §1
[12] = substrate: C[C@@H](O)[C@H]1C(=O)N2C(C(=O)O)=C(S[C@@H]3CN[C@H](C(=O)Nc4cccc(C(=O)O)c4)C3)[C@H](C)[C@H]12; assay: (§3) Ratio of Kcat to Km for Aeromonas allosaccharophila AL-1 beta-lactamase PER6
Summary of the method: (§4)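 PER-6 enzyme was purified from a crude extract of E. coli DH10B(pPER-6). Purification used cation exchange on S-Sepharose at pH 6.8, then anion exchange on Q-Sepharose at pH 8. Purity was >90% by SDS-PAGE. The purified enzyme was used for hydrolysis and inhibition measurements.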

[13] = substrate: C[C@@H](O)[C@H]1C(=O)N2C(C(=O)O)=C(SCCNC=N)C[C@H]12; assay: as §3; summary of the method: as §4
[14] = substrate: CC1(C)S[C@@H]2[C@H](NC(=O)Cc3ccccc3)C(=O)N2[C@H]1C(=O)O; assay: as §3; summary of the method: as §4
[15] = substrate: CC(=O)OCC1=C(C(=O)O)N2C(=O)[C@@H](NC(=O)Cc3cccs3)[C@H]2SC1; assay: as §3; summary of the method: as §4
[16] = substrate: CC1(C)S[C@@H]2[C@H](NC(=O)[C@H](C(=O)O)c3ccsc3)C(=O)N2[C@H]1C(=O)O; assay: as §3; summary of the method: as §4
[17] = substrate: CC(C)(O/N=C(\C(=O)N[C@@H]1C(=O)N2C(C(=O)[O-])=C(C[n+]3ccccc3)CS[C@H]12)c1csc(N)n1)C(=O)O; assay: as §3; summary of the method: as §4
[18] = substrate: CC1(C)S[C@@H]2[C@H](NC(=O)[C@H](N)c3ccccc3)C(=O)N2[C@H]1C(=O)O; assay: as §3; summary of the method: as §4
[19] = substrate: C[C@@H](O)[C@H]1C(=O)N2C(C(=O)O)=C(S[C@@H]3CN[C@H](C(=O)N(C)C)C3)[C@H](C)[C@H]12; assay: as §3; summary of the method: as §4
[20] = substrate: CCN1CCN(C(=O)N[C@@H](C(=O)N[C@@H]2C(=O)N3[C@@H]2SC(C)(C)[C@@H]3C(=O)O)c2ccccc2)C(=O)C1=O; assay: as §3; summary of the method: as §4
[21] = substrate: CO/N=C(\C(=O)N[C@@H]1C(=O)N2C(C(=O)[O-])=C(C[N+]3(C)CCCC3)CS[C@H]12)c1csc(N)n1; assay: as §3; summary of the method: as §4
[22] = substrate: CO/N=C(\C(=O)N[C@@H]1C(=O)N2C(C(=O)[O-])=C(C[n+]3cccc4c3CCC4)CS[C@H]12)c1csc(N)n1; assay: as §3; summary of the method: as §4
[23] = substrate: C[C@H]1[C@H](NC(=O)/C(=N\OC(C)(C)C(=O)O)c2csc(N)n2)C(=O)N1S(=O)(=O)O; assay: as §3; summary of the method: as §4
[24] = substrate: CO/N=C(\C(=O)N[C@@H]1C(=O)N2C(C(=O)O)=C(COC(C)=O)CS[C@H]12)c1csc(N)n1; assay: as §3; summary of the method: as §4
[25] = substrate: C[C@@H](O)[C@H]1C(=O)N2C(C(=O)O)=C(S[C@@H]3CN[C@H](C(=O)Nc4cccc(C(=O)O)c4)C3)[C@H](C)[C@H]12; assay: (§5) Activity at Aeromonas allosaccharophila AL-1 beta-lactamase PER6; summary of the method: as §4
[26] = substrate: C[C@@H](O)[C@H]1C(=O)N2C(C(=O)O)=C(SCCNC=N)C[C@H]12; assay: as §5; summary of the method: as §4
[27] = substrate: CC1(C)S[C@@H]2[C@H](NC(=O)Cc3ccccc3)C(=O)N2[C@H]1C(=O)O; assay: as §5; summary of the method: as §4
[28] = substrate: CC(=O)OCC1=C(C(=O)O)N2C(=O)[C@@H](NC(=O)Cc3cccs3)[C@H]2SC1; assay: as §5; summary of the method: as §4
[29] = substrate: CC1(C)S[C@@H]2[C@H](NC(=O)[C@H](C(=O)O)c3ccsc3)C(=O)N2[C@H]1C(=O)O; assay: as §5; summary of the method: as §4
[30] = substrate: CC(C)(O/N=C(\C(=O)N[C@@H]1C(=O)N2C(C(=O)[O-])=C(C[n+]3ccccc3)CS[C@H]12)c1csc(N)n1)C(=O)O; assay: as §5; summary of the method: as §4
[31] = substrate: CC1(C)S[C@@H]2[C@H](NC(=O)[C@H](N)c3ccccc3)C(=O)N2[C@H]1C(=O)O; assay: as §5; summary of the method: as §4
[32] = substrate: C[C@@H](O)[C@H]1C(=O)N2C(C(=O)O)=C(S[C@@H]3CN[C@H](C(=O)N(C)C)C3)[C@H](C)[C@H]12; assay: as §5; summary of the method: as §4
[33] = substrate: CCN1CCN(C(=O)N[C@@H](C(=O)N[C@@H]2C(=O)N3[C@@H]2SC(C)(C)[C@@H]3C(=O)O)c2ccccc2)C(=O)C1=O; assay: as §5; summary of the method: as §4
[34] = substrate: CO/N=C(\C(=O)N[C@@H]1C(=O)N2C(C(=O)[O-])=C(C[N+]3(C)CCCC3)CS[C@H]12)c1csc(N)n1; assay: as §5; summary of the method: as §4
[35] = substrate: CO/N=C(\C(=O)N[C@@H]1C(=O)N2C(C(=O)[O-])=C(C[n+]3cccc4c3CCC4)CS[C@H]12)c1csc(N)n1; assay: as §5; summary of the method: as §4
[36] = substrate: C[C@H]1[C@H](NC(=O)/C(=N\OC(C)(C)C(=O)O)c2csc(N)n2)C(=O)N1S(=O)(=O)O; assay: as §5; summary of the method: as §4
[37] = substrate: CO/N=C(\C(=O)N[C@@H]1C(=O)N2C(C(=O)O)=C(COC(C)=O)CS[C@H]12)c1csc(N)n1; assay: as §5; summary of the method: as §4

Molecule `C[C@@H](O)[C@H]1C(=O)N2C(C(=O)O)=C(S[C@@H]3CN[C@H](C(=O)N(C)C)C3)[C@H](C)[C@H]12` [MEROPENEM] has an MIC [1] of 0.06 µg/mL (≈ 0.156 µM), an MIC (Escherichia coli [2]) of 0.06 µg/mL (≈ 0.156 µM) and an MIC (Escherichia coli [3]) of 0.03 µg/mL. For the same molecule, the MIC (Escherichia coli [4]) was 0.03 µg/mL.

With `CO[C@@]1(NC(=O)C(C(=O)O)c2ccc(O)cc2)C(=O)N2C(C(=O)O)=C(CSc3nnnn3C)CO[C@@H]21` (some centres undefined) [MOXALACTAM] the MIC (Escherichia coli [5]) was 2 µg/mL, the MIC [1] was < 0.06 µg/mL and the MIC (Escherichia coli [2]) was 0.12 µg/mL (≈ 0.231 µM). The MIC (Escherichia coli [3]) was 1 µg/mL and the MIC (Escherichia coli [4]) was 0.5 µg/mL.

`CCN1CCN(C(=O)N[C@@H](C(=O)N[C@@H]2C(=O)N3[C@@H]2SC(C)(C)[C@@H]3C(=O)O)c2ccccc2)C(=O)C1=O` [PIPERACILLIN] was tested, and the MIC (Escherichia coli [5]) was 256 µg/mL, the MIC [1] was 4 µg/mL (≈ 7.73 µM) and the MIC (Escherichia coli [2]) was 1 µg/mL (≈ 1.93 µM). The MIC (Escherichia coli [3]) was 32 µg/mL, the kcat/Km [6] was 200000 M⁻¹ s⁻¹ and the MIC (Escherichia coli [4]) was 256 µg/mL.

In the case of `CC1(C)S[C@@H]2[C@H](NC(=O)[C@H](C(=O)O)c3ccsc3)C(=O)N2[C@H]1C(=O)O` [TICARCILLIN], the MIC (Escherichia coli [5]) is reported as > 256 µg/mL, the MIC [1] is reported as > 256 µg/mL and the MIC (Escherichia coli [7]) is reported as 4 µg/mL. For the same molecule, the MIC (Escherichia coli [8]) was 16 µg/mL, the MIC (Escherichia coli [9]) was 12 µg/mL and the MIC (Escherichia coli [2]) was 4 µg/mL (≈ 10.4 µM). The MIC (Escherichia coli [10]) was 16 µg/mL, the MIC (Escherichia coli [3]) was > 256 µg/mL and the MIC [11] was 256 µg/mL. The MIC (Escherichia coli [4]) was > 256 µg/mL.

B1: Extended-spectrum beta-lactamase PER-6 (Aeromonas allosaccharophila), D5HSX5 (protein)
chain: MNVIAKGVFTTTALLMLSLSSWVVSAQSPLLKEQIETIVTGKKATVGVAVWGPDDLEPLLVNPFEKFPMQSVFKMHLAMLVLHQVDQGKLDLNKTVAVNRAAVLQNTWSPMMKDHQGDEFTVTVQQLLQYSVSHSDNVACDLLFELVGGPAALHAYIQSLGIKETEVVANEAQMHADDQVQYKNWTSMKAAAQLLRKFEQKKQLSETSQALLWKWMVETTTGPQRLKGLLPAGTVVAHKTGTSGVRAGKTAATNDIGVIMLPDGRPLLVAVFVKDSAESARTNEAIIAQVAQAAYQFELKKLSAVSPD
With B1 the kcat/Km [12] was 0.0003 µM⁻¹ s⁻¹, the kcat/Km [13] was 0.004 µM⁻¹ s⁻¹ and the kcat/Km [14] was 0.025 µM⁻¹ s⁻¹. It also gave a kcat/Km [15] of 0.145 µM⁻¹ s⁻¹, a kcat/Km [16] of 0.05 µM⁻¹ s⁻¹ and a kcat/Km [17] of 10 µM⁻¹ s⁻¹. For the same molecule, the kcat/Km [18] was 0.05 µM⁻¹ s⁻¹, the kcat/Km [19] was 0.0004 µM⁻¹ s⁻¹ and the kcat/Km [20] was 0.025 µM⁻¹ s⁻¹. The kcat/Km [21] was 0.005 µM⁻¹ s⁻¹, the kcat/Km [22] was 0.008 µM⁻¹ s⁻¹ and the kcat/Km [23] was 75 µM⁻¹ s⁻¹. For the same molecule, the kcat/Km [24] was 0.045 µM⁻¹ s⁻¹, the Km [25] was 7 µM and the kcat [25] was 0.002 s⁻¹. For the same molecule, the Km [26] was 1.5 µM, the kcat [26] was 0.006 s⁻¹ and the Km [27] was 200 µM. It also gave a kcat [27] of 5 s⁻¹, a Km [28] of 55 µM and a kcat [28] of 8 s⁻¹. It also gave a Km [29] of 9 µM, a kcat [29] of 0.4 s⁻¹ and a Km [30] of 1000 µM. It also gave a kcat [30] of 12 s⁻¹, a Km [31] of 20 µM and a kcat [31] of 1 s⁻¹. For the same molecule, the Km [32] was 10 µM, the kcat [32] was 0.004 s⁻¹ and the Km [33] was 4 µM. It also gave a kcat [33] of 0.1 s⁻¹, a Km [34] of 2000 µM and a kcat [34] of 10 s⁻¹. The Km [35] was 1500 µM, the kcat [35] was 12 s⁻¹ and the Km [36] was 40 µM. For the same molecule, the kcat [36] was 3 s⁻¹, the Km [37] was 900 µM and the kcat [37] was 40 s⁻¹.
